Screening results from PubChem BioAssay.
PERK inh = blocks human PERK kinase | 0.17% of 220,000 active | Q9NZJ5 | inhibition, % at 5.6 µM | CHO PERK-DD fusion, SEAP luminescence translation reporter;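 active = inhibition above the mean inhibition of all tested compounds plus 3 SD, set separately per screening campaign, cut at about 2.9% in these data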;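 also: PERK kinase domain activated by AP20187 dimerizer at 100 nM; 0% = DMSO with dimerizer and 100% = rapamycin at 8.4 µM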
NF-kB expr up = raises NF-kB expression in human neuronal cells; NF-kB reporter expression; hits give high values; 1.6% of 190,000 active; fold change at 12.5 µM; in the data active = fold change above about 3.3
MDM2 E3 inh = blocks human Mdm2 ubiquitin ligase activity; signal enhancement, % at 5 µM; AID 1230; 0.11% of 210,000 active; cell-based MDM2 ubiquitination luciferase reporter, 2 h; 0 = plate control, 100 = twice control, blank-subtracted; Q00987;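 active = signal enhancement of 30% or more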;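 also: luminescence tracks abundance of the self-degrading MDM2-luciferase fusion protein; higher signal means inhibition of MDM2 E3 ligase activity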
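Timing – 2 h compound exposure at 37 °C · Assay system – mammalian cells stably expressing self-ubiquitinating, self-degrading MDM2 E3–luciferase fusion · Amount – 2000 cells seeded into each well · Measure – % luminescence enhancement versus blank-corrected plate control mean · Measured by – SteadyLite luminescence, 15 min reagent step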
STAT1 activator = activators of IFN-gamma induced STAT1 signaling; NIH 3T3 STAT1-luciferase reporter, luminescence; 100% = IFN-gamma alone, no compound; activation (% of control), % at 5.5 µM; 2.6% of 200,000 active; AID 932;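 active = activation above the screen-wide mean activation plus 3 SD, cut at about 130% in these data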;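 also: raw ratio to IFN-gamma control signal so 100% means no change and 0% no light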
APP 5'UTR act = activates APP 5'UTR luciferase reporter; SH-SY5Y APP 5'UTR luciferase reporter, luminescence; zero percent = DMSO vehicle wells; activation, % at 2 µM; 1% of 190,000 active; AID 1276;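 active = activation above a set limit, based on mean plus 3 SD of controls, cut at about 140% in these data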
AHR activator = activators of human aryl hydrocarbon receptor; P35869; AHR-responsive luciferase reporter cells, luminescence; activation, % at 5 µM; 2.5% of 320,000 active; AID 2796; in the data active = activation above about 47%;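 also: 0% = vehicle wells and 100% = reference agonist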
Target sequence (P35869 whole entry, looked up): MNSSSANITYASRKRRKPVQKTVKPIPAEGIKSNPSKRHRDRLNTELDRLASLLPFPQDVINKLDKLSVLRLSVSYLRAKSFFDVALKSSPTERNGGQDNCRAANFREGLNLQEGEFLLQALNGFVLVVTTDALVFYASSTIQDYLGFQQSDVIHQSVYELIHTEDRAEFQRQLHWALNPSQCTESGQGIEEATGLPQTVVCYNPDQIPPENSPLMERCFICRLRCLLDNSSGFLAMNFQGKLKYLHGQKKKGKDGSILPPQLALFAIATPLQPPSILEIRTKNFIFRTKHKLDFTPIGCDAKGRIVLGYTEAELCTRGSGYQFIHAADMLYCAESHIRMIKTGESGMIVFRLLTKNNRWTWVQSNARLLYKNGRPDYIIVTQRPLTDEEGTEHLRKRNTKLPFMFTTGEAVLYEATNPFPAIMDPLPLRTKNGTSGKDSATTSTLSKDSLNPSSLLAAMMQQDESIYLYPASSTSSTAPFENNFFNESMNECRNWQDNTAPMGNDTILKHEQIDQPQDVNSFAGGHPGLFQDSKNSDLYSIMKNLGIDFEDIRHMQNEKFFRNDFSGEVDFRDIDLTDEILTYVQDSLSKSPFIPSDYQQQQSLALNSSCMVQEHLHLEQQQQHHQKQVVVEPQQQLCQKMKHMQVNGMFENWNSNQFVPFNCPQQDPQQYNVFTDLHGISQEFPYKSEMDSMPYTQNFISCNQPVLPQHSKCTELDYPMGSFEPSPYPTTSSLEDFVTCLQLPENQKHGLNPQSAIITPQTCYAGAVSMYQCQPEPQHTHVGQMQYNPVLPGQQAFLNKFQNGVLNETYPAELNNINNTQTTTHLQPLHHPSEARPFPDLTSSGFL
AHR act confirm = human AHR activation, confirmation; activation, % at 9 µM; human cells, AHR-responsive luciferase reporter, luminescence; 87% of 2,300 active; shares compounds with AHR activator; in the data active = activation above about 49%;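 also: HepG2 hepatoma cells carrying a DRE-driven firefly luciferase reporter; 0% = vehicle wells and 100% = reference agonist wells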
PXR act counter = counter-screen for AHR activators: human PXR activators; AID 434939; 88% of 2,300 active; cell-based PXR reporter, luciferase luminescence; activation, % at 11.6 µM; shares compounds with AHR activator; in the data active = activation above about 11%;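 also: human hepatoma DPX-2 cells expressing full-length human PXR; 0% = DMSO and 100% = reference agonist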
* hit, by the source's call; . = no result given. Compounds with a hit are over-represented: about 4.5% of the library has one in this group of screens.

SMILES	PERK inh	NF-kB expr up	MDM2 E3 inh	STAT1 activator	APP 5'UTR act	AHR activator	AHR act confirm	PXR act counter
CC(C)n1c(CN(C)c2ccccc2)nc2ccccc21	.	.	.	.	.	5	.	.
COc1ccc(/C=N/Nc2ccccn2)c(OC)c1OC	0	1	-3	115	36	30	.	.
COC(=O)c1ccc2c(c1)N(C)S(=O)(=O)c1cnc(SCC(=O)C(C)(C)C)nc1-2	1	.	-1	.	.	0	.	.
CCc1nn(C(C)C(=O)N2CCN(c3ccc(OC)cc3)CC2)c(=O)c2cc3occc3n12 (stereo unspecified)	.	.	.	.	.	0	.	.
COc1ccccc1-c1sc2cc3c(cc2c1C#Cc1ccccn1)OCO3	.	.	.	.	.	104*	116*	176*
CC(=O)c1cccc(NC(=S)N2CCc3ccccc32)c1	.	.	.	.	.	86*	107*	60*
Nc1ccc2nn(-c3ccc(F)cc3)nc2c1	.	.	.	.	.	106*	22	14*
Clc1cccc(-c2nc(-c3ccccn3)no2)c1	1	1.6	-40	63	97	104*	41	-2
C=CCNc1nc(N2CCCC2)nc2ccccc12	0	0.88	-18	92	5	84*	35	12*
COC(=O)c1scc(C)c1NC(=O)Nc1ccccc1	0	1	6	97	10	2	.	.
O=C(Nc1ccc(OC(F)F)cc1)c1cc[n+]([O-])cc1	.	.	.	.	.	7	.	.
CC(=O)Nc1ccc(S(=O)(=O)NCCC(=O)NCCCc2ccccc2)cc1	.	.	.	.	.	-2	.	.
CNC(=O)c1cc2c(-c3ccccc3)nn(C)c2s1	.	.	.	.	.	99*	114*	24*
O=C(NCc1ccncc1)Nc1cc(Cl)ccc1Cl	0	0.91	-27	94	-20	97*	63*	26*
Cc1cc(=O)[nH]c(SCC(=O)NCC2CCCCC2)c1C#N	2	1.1	1	97	0	1	.	.
Clc1ccc2[nH]c3c(N4CCC5(CC4)OCCO5)ncnc3c2c1	0	0.6	-6	74	0	99*	56*	33*
COc1nc(Nc2ccc3c(c2)OCO3)nc(OC)n1	.	1.2	-4	.	-6	119*	109*	18*
CNc1sc(C(=O)c2ccccc2F)c(N)c1-c1nc2ccccc2s1	-1	1.1	-16	92	23	90*	88*	48*
c1ccc(C2Nc3ccccc3-c3nc4ccccc4n32)nc1 (stereo unspecified)	1	1.4	-19	115	22	80*	88*	114*
CCN(CC)c1ccc(/C=N/NC(=O)C2CC2)cc1	.	.	.	.	.	85*	77*	44*
N/C(=N\c1nc2ccccc2o1)NC(=O)c1ccccc1	-1	1.5	-10	115	23	184*	180*	94*
c1ccc(-c2csc(-c3ccc(-c4csnn4)cc3)n2)cc1	1	.	2	.	.	0	.	.
COc1ccc(NS(=O)(=O)c2cccc(NC(=O)c3cnccn3)c2)cc1Br	2	1.3	-33	78	-9	-1	.	.
Cc1ccc(-c2cc(NC(=O)c3ccccc3[N+](=O)[O-])n[nH]2)cc1	.	.	.	.	.	45	.	.
Oc1[nH]c2ccc(Br)cc2c1N=NC(=S)N1CCOCC1	-4	.	14	.	.	14	.	.
SMILES	PERK inh	NF-kB expr up	MDM2 E3 inh	STAT1 activator	APP 5'UTR act	AHR activator	AHR act confirm	PXR act counter
Nc1c2c(nc3ccccc13)N(c1ccccc1)CC2	.	1.1	-16	.	.	143*	105*	22*
N/C(=N\OC(=O)c1ccccc1Cl)c1cccnc1	1	5.7*	-8	140*	109	102*	104*	5
CCOC(=O)C1C(=O)OC(C)(C)C1C(CC)C(=O)c1c(C)cc(C)cc1C (stereo unspecified)	-2	.	-8	.	.	-2	.	.
COCCn1c(=O)c2c(nc3n2CC(C)CN3CCc2ccccc2)n(C)c1=O (stereo unspecified)	.	.	.	.	.	5	.	.
Cc1ccc(CN(CCO)CCO)cc1	0	0.97	-7	102	20	1	.	.
Cc1cc(C)cc(SCc2noc(C(=O)NCCC(C)C)c2C(=O)NCCC(C)C)c1	.	.	.	.	.	5	.	.
Cc1ccc(-c2nc(C(F)(F)F)cc(=O)[nH]2)cc1	1	.	-3	.	.	-1	.	.
OC[C@H]1O[C@@H](n2cnc3c(NC4CCCC4)ncnc32)[C@H](O)[C@@H]1O	1	1.2	.	89	10	3	.	.
COc1cccc2[nH]c3c(N4CCCC(C)C4)ncnc3c12 (stereo unspecified)	-1	1.1	.	116	58	81*	97*	69*
Cc1cc(N/N=C/c2ccc3c(c2)OCO3)nc2ccccc12	-2	.	-6	.	.	11	.	.
CN(C(=O)c1nn(C)c2c1CSc1ccccc1-2)c1ccc(F)cc1	.	.	.	.	.	105*	47*	64*
CN(Cc1nccn1C)C(=O)c1ccc2nc(Cc3ccccc3F)oc2c1	.	.	.	.	.	1	.	.
COc1ccc(Cc2nnc(SCC(=O)Nc3c(C)cccc3C)[nH]c2=O)cc1	.	.	.	.	.	8	.	.
CCN=C(Nc1ccc(Cl)cc1)c1cccnc1	1	1.2	-2	101	21	104*	81*	35*
Nc1nc2ccccc2n1/N=C/c1ccc(Br)cc1	-1	2.3	-17	107	55	88*	102*	19*
CCCn1c(=N)n(CC(=O)c2ccc(Cl)cc2)c2ccccc21	.	.	.	.	.	86*	80*	31*
C=CCn1c(NC(=O)c2ccccc2)nc2ccccc21	.	.	.	.	.	87*	126*	33*
O=C(Nc1ccc(-c2nc3cccnc3s2)cc1)c1ccc(Cl)nc1	1	.	-8	.	.	86*	5	11*
Cc1cccc(NC2=C(NC(=O)c3ccccc3)C(=O)c3ccccc3C2=O)c1	-1	0.44	-15	101	16	106*	103*	124*
CCn1c2ccccc2c2nc3cc(OC)c(OC)cc3nc21	-1	0.44	-22	112	2	115*	96*	63*
CC(=O)c1ccc(N(CC(=O)NC2CCCCC2)C(=O)c2csnn2)cc1	.	.	.	.	.	1	.	.
COC(=O)c1sccc1-c1ccc(C(=O)Nc2cccc(Cl)c2)o1	0	1.5	-10	104	20	104*	74*	25*
O=C(OCC#CCSc1nnc(-c2cccc3ccccc23)o1)c1cnc[nH]1	.	.	.	.	.	-3	.	.
Cc1cc(C)cc(N(CC(=O)NC2CCC(C)CC2)S(=O)(=O)c2c(C)[nH]c(=O)[nH]c2=O)c1 (stereo unspecified)	0	.	-11	.	.	0	.	.
CCCc1ccc2oc(C(=O)N(Cc3nccn3C)C(C)C)c(C)c2c1	.	.	.	.	.	10	.	.
CC(C)(CNC(=O)Cc1ccc(NS(=O)(=O)c2cccc(C(F)(F)F)c2)cc1)N1CCOCC1	.	.	.	.	.	-1	.	.
